# Assay results from ChEMBL document CHEMBL1155675, “New triterpenoid sulfates from the red alga Tricleocarpa fragilis” (J Nat Prod, 2000).
# Experiments:
# [1] = test system: A549; assay: Cytotoxicity against human A549 cells; format: functional, cell-based
# [2] = Cytotoxicity against human MEL28 cells; format: functional, cell-based; settings: SK-MEL-28
# [3] = test system: HT-29; assay: Cytotoxicity against human HT29 cells; format: functional, cell-based
# [4] = test system: Artemia; assay: Toxicity against brine shrimp assessed as immobilization at 17 ug/ml; format: organism-based; settings: in vivo
# Outline: (§1)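 Brine shrimp immobilization was scored in a 96-well plate format and reported as percent immobilization with 90% confidence intervals. Where both monovalent and divalent cation salts of a sulfate were isolated, the divalent cation salt was the one tested.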
# [5] = test system: P388; assay: Cytotoxicity against mouse P388 cells; format: functional, cell-based
# [6] = test system: Artemia; assay: Toxicity against brine shrimp assessed as immobilization at 50 ug/ml; format: organism-based; settings: in vivo; outline: as §1
Structure (SMILES),IC50 [1] [µg/mL],IC50 [2] [µg/mL],IC50 [3] [µg/mL],Activity [4] [%],IC50 [5] [µg/mL],Activity [6] [%]
COC(=O)[C@]1(C)[C@@H](OS(=O)(=O)O)CC[C@]23C[C@]24CC[C@]2(C)[C@@H]([C@H](C)C[C@@H](O)C=C(C)C)CC[C@@]2(C)[C@@H]4CC[C@@H]13,> 10,> 10,> 10,55.7,> 10,
COC(=O)[C@]1(C)[C@@H](OS(=O)(=O)O)CC[C@]23C[C@]24CC[C@]2(C)[C@@H]([C@H](C)CC(=O)C=C(C)C)CC[C@@]2(C)[C@@H]4CC[C@@H]13,> 10,> 10,> 10,,> 10,
CC(C)=C[C@H](O)C[C@@H](C)[C@H]1CC[C@@]2(C)[C@@H]3CC[C@H]4[C@](C)(CO)[C@@H](OS(=O)(=O)O)CC[C@@]45C[C@@]35CC[C@]12C,> 10,> 10,> 10,47.1,> 10,
CC(C)=CC(=O)C[C@@H](C)[C@H]1CC[C@@]2(C)[C@@H]3CC[C@H]4[C@](C)(CO)[C@@H](OS(=O)(=O)O)CC[C@@]45C[C@@]35CC[C@]12C,> 2,> 2,> 2,,> 2,
CC(C)=C[C@H](O)C[C@@H](C)[C@H]1CC[C@@]2(C)[C@@H]3CC[C@H]4C(C)(C)[C@@H](OS(=O)(=O)O)CC[C@@]45C[C@@]35CC[C@]12C,> 2,> 2,> 2,,> 2,
CC(C)=CC(=O)C[C@@H](C)[C@H]1CC[C@@]2(C)[C@@H]3CC[C@H]4C(C)(C)[C@@H](OS(=O)(=O)O)CC[C@@]45C[C@@]35CC[C@]12C,> 10,> 10,> 10,,> 10,
COC(=O)[C@@H]1[C@@H](OS(=O)(=O)O)CC[C@]23C[C@]24CC[C@]2(C)[C@@H]([C@H](C)C[C@@H](O)C=C(C)C)CC[C@@]2(C)[C@@H]4CC[C@@H]13,> 1,> 1,> 1,,> 1,39.1
COC(=O)[C@@H]1[C@@H](OS(=O)(=O)O)CC[C@]23C[C@]24CC[C@]2(C)[C@@H]([C@H](C)CC(=O)C=C(C)C)CC[C@@]2(C)[C@@H]4CC[C@@H]13,> 1,> 1,> 1,,> 1,
COC(=O)[C@@H]1[C@@H](OS(=O)(=O)O)CC[C@]2(C)C3=C(CC[C@@H]12)[C@]1(C)CC[C@H]([C@H](C)C[C@@H](O)C=C(C)C)[C@@]1(C)CC3,> 2,> 2,> 2,,> 2,
COC(=O)[C@@H]1[C@@H](OS(=O)(=O)O)CC[C@]2(C)C3=C(CC[C@@H]12)[C@]1(C)CC[C@H]([C@H](C)CC(=O)C=C(C)C)[C@@]1(C)CC3,> 1,> 1,> 1,,> 1,35.5
COC(=O)[C@]1(C)[C@@H](OS(=O)(=O)[O-])CC[C@]23C[C@]24CC[C@]2(C)[C@@H]([C@H](C)CC(=O)C=C(C)C)CC[C@@]2(C)[C@@H]4CC[C@@H]13.COC(=O)[C@]1(C)[C@@H](OS(=O)(=O)[O-])CC[C@]23C[C@]24CC[C@]2(C)[C@@H]([C@H](C)CC(=O)C=C(C)C)CC[C@@]2(C)[C@@H]4CC[C@@H]13.[Ca+2],> 10,> 10,> 10,,> 10,
COC(=O)[C@]1(C)[C@@H](OS(=O)(=O)[O-])CC[C@]23C[C@]24CC[C@]2(C)[C@@H]([C@H](C)CC(=O)C=C(C)C)CC[C@@]2(C)[C@@H]4CC[C@@H]13.COC(=O)[C@]1(C)[C@@H](OS(=O)(=O)[O-])CC[C@]23C[C@]24CC[C@]2(C)[C@@H]([C@H](C)CC(=O)C=C(C)C)CC[C@@]2(C)[C@@H]4CC[C@@H]13.[Mg+2],> 10,> 10,> 10,,> 10,
COC(=O)[C@]1(C)[C@@H](OS(=O)(=O)[O-])CC[C@]23C[C@]24CC[C@]2(C)[C@@H]([C@H](C)CC(=O)C=C(C)C)CC[C@@]2(C)[C@@H]4CC[C@@H]13.[Na+],> 10,> 10,> 10,,> 10,
